Laboratory results reported in PMC6127800 (Molecular Pharmaceutics, 2018).
Read-outs that look alike come from different tables or passages of the source.

Experiments:
[1] = Ex vivo biodistribution of [68Ga]WL12 in hPD-L1 and CHO tumor model; design: species or system mice; settings: female, NSG, mouse, iv, 25 uCi, total radioactivity
In short: (§1)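 Female NSG mice, 6–8 weeks old, carried s.c. CHO cells stably expressing human PD-L1 and parental CHO cells (10 × 10^6, opposite upper flanks), used at 200−500 mm3. Radiotracer was given i.v. at 25 μCi, with tissues taken at 15, 60 and 120 min (n = 3). Blocking (n = 2) used 50 μg unlabeled peptide s.c. 60 min pre-tracer. %ID/g was decay-corrected against triplicate 68Ga standards; tumor-to-blood and tumor-to-muscle ratios were derived.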

hPD-L1 and CHO tumors = test: as above; design: species or system mice; settings: 120 min
In short: as §1

[2] = type: in vivo, mice; settings: female, NSG, mouse, iv, 25 uCi, total radioactivity
[3] = test system: MDAMB231 and SUM149 tumors; type: in vivo, mice; settings: 60 min; 50 μg WL12 s.c. 60 min before tracer, n = 2

CCCC[C@H]1C(=O)N(C)[C@@H](CCCC)C(=O)N[C@@H](CCCNC(=O)CCC(C(=O)O)N2CCN(CC(=O)O)CCN(CC(=O)O)CCN(CC(=O)O)CC2)C(=O)N[C@H](C(=O)NCC(N)=O)CSCC(=O)N[C@@H](Cc2ccc(O)cc2)C(=O)N(C)[C@@H](C)C(=O)N[C@@H](CC(N)=O)C(=O)N2CCC[C@H]2C(=O)N[C@@H](Cc2c[nH]cn2)C(=O)N[C@@H](CC(C)C)C(=O)N2C[C@H](O)C[C@H]2C(=O)N[C@@H](Cc2c[nH]c3ccccc23)C(=O)N[C@@H](CO)C(=O)N[C@@H](Cc2cn(C)c3ccccc23)C(=O)N1C (stereo partly shown) [[^68Ga]WL12, metal not drawn] showed a tissue uptake at 1 h ([1]; CHO tumor) of 1.33 ± 0.21 %ID/g, a tissue uptake at 1 h ([1]; blood) of 3.3 ± 0.4 %ID/g and a tissue uptake at 2 h ([1]; blood) of 0.6 ± 0.01 %ID/g. The tissue to tissue ratio at 2 h ([1]; hPD-L1 tumor / blood) was 16 ± 3.4, the tissue to tissue ratio at 1 h ([1]; hPD-L1 tumor / muscle) was 59.8 ± 16.5 and the tissue to tissue ratio at 2 h ([1]; hPD-L1 tumor / muscle) was 100 ± 61.2. It also gave a tissue uptake at 0.25 h ([1]; hPD-L1 tumor) of 19.4 ± 3.3 %ID/g, a tissue uptake at 1 h ([1]; hPD-L1 tumor) of 11.6 ± 3.18 %ID/g and a tissue uptake at 2 h ([1]; hPD-L1 tumor) of 9.89 ± 1.72 %ID/g. The tissue uptake at 1 h ([1]; kidney) was 64.7 ± 12.1 %ID/g, the tissue uptake at 2 h ([1]; kidney) was 27.7 ± 4.09 %ID/g and the tissue uptake at 1 h ([1]; liver) was 15.1 ± 7.6 %ID/g. It also gave a tissue uptake at 2 h ([1]; liver) of 2.7 ± 0.2 %ID/g, a hPD-L1/CHO tumor ratio (hPD-L1 and CHO tumors) of 19.7 ± 2.7 and a tissue uptake at 1 h ([2]; MDAMB231 tumor) of 4.97 ± 0.8 %ID/g. It also gave a tissue uptake at 1 h ([2]; SUM149 tumor) of 1.9 ± 0.1 %ID/g, a tissue uptake at 1 h ([2]; kidney) of 65.6 ± 3.6 %ID/g and a tissue uptake at 1 h ([2]; liver) of 11.4 ± 0.7 %ID/g. The “reduction in MDAMB231 tumor uptake with blocking dose of WL12” value [3] was over 50%.
